Assay results gathered from unrelated publications.
Protocols differ between the studies behind these lines.

CC(/C=C/C=C(\C)C(=O)O)=C\C=C\C=C(C)\C=C\C=C(/C)C(=O)O  logD (shake flask; PBS; 2 h, pH 7.4): 0.7
CCn1cc(C)c2c([C@H](N)c3ccc(C(F)(F)F)nc3)n(C)nc2c1=O  hepatocyte CLint (metabolic stability; male Sprague-Dawley rat, hepatocytes; 0.5 µM, pH 7.4): 1.9 µL/min/10⁶ cells
Cc1ccc(Cn2cc(C(=O)NN)c(=O)c3cc(Oc4ccccc4)ccc32)cc1  logD (shake flask; PBS; 2 h, pH 7.4): 2
Cc1c(C(=O)O)ccc2c3n(nc12)[C@@H]1[C@H](C3)N(CC2CC2)[C@@]2(C(=O)Nc3cc(Cl)ccc32)[C@H]1c1cccc(Cl)c1F  fraction unbound (bovine, serum): 0.045
COc1cc2nc3n(c(=O)c2cc1Cl)CC[C@@H]1[C@@H]3CCCN1CC1COC1  logD (shake flask; aqueous buffer; 1 h, pH 7.4): 2.3
CCn1ccc2c([C@](O)(c3cnc(C(F)(F)F)c(Cl)c3)C3CC3)n(C)nc2c1=O  hepatocyte CLint (metabolic stability; male Sprague-Dawley rat, hepatocytes; 0.5 µM, pH 7.4): 3.3 µL/min/10⁶ cells
C[C@H]1Oc2cc(cnc2N)-c2c(nn(C)c2C#N)CN(C)C(=O)c2ccc(F)cc21  fraction unbound (bovine, serum): 0.98
C=C(F)C(=O)N1CCN(c2nc(OC[C@@H]3CCCN3C)nc3c2CCN(c2cccc4cccc(Cl)c24)C3)C[C@@H]1CC#N  logD (potentiometric; pH 7.4): 3.6
Cc1c(N(C)C)ccc2cc(C(=O)NS(=O)(=O)c3ccccc3-c3ccccc3)oc12  logD (pH 7.5): 2.1
O=c1ccc2ccc(O)cc2o1  scaled CLint (metabolic stability; rat, liver microsomes): 1030 mL/min/kg
COCCc1ccc(OCC(O)CNC(C)C)cc1 (stereo not drawn)  hepatocyte CLint (metabolic stability; Sprague-Dawley rat, hepatocytes; 0.5 µM, pH 7.4): 35 µL/min/10⁶ cells
O=c1ccc2ccc(O)cc2o1  hepatocyte CLint (metabolic stability; Sprague-Dawley rat, hepatocytes; 1 µM): 61 µL/min/10⁶ cells
O=C(O)Cc1ccccc1Nc1c(Cl)cccc1Cl  hepatocyte CLint (metabolic stability; Sprague-Dawley rat, hepatocytes; 0.5 µM, pH 7.4): 66 µL/min/10⁶ cells
O=C1CC[C@H](N2Cc3cc(N4CCN(CC5CCN(c6ccc([C@@H]7c8ccc(O)cc8CC[C@@H]7c7ccccc7)cc6)CC5)CC4)ccc3C2=O)C(=O)N1  hepatocyte CLint (metabolic stability; Sprague-Dawley rat, hepatocytes; 1 µM): 8.4 µL/min/10⁶ cells
CCOc1ccc2ccc(=O)oc2c1  hepatocyte CLint (metabolic stability; male Sprague-Dawley rat, hepatocytes; 1 µM): 52.8 µL/min/10⁶ cells
